OX1R antag-1 – OX1R (HCRTR1) antagonists, primary screen, fluorescence, CHO/OX1R cells, Fluo-8 calcium, orexin A; Orexin/Hypocretin receptor type 1 (Homo sapiens), O43613; Fluo-8 calcium fluorescence; inhibition, % at 5 µM; actives 0.43% (n = 330,000);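 active = inhibition above its plate's threshold, mean inhibition of all tested compounds on the plate plus 3 SD, cut at about 37% in these data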;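 note: 0% = orexin A challenge wells and 100% = SB-334867-A antagonist wells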
Target sequence (O43613 whole entry, looked up): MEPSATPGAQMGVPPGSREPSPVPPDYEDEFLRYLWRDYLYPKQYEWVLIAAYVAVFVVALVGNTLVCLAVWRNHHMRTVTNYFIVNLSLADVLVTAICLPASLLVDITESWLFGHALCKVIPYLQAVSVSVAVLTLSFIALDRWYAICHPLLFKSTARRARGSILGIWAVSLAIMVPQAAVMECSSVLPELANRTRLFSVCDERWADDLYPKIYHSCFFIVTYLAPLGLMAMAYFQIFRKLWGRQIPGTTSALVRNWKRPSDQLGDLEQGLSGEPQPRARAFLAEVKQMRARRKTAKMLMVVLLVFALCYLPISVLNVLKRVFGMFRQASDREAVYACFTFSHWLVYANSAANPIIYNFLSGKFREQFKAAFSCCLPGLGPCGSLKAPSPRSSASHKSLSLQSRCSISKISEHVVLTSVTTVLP
M1 PAM parental – nonselective calcium activators in parental CHO-K1 cells, primary screen, counter-screen for M1 PAM project, cell-based, Fluo-8 calcium fluorescence, full deck, 1536-well. activation, % at 3 µM. ATP EC20; 0% at ATP EC20, 100% at ATP max. actives 0.02% (n = 360,000);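 active = activation above the run cutoff, the mean activation of all test compounds plus 3 SD, cut at about 40% in these data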;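 note: peak over basal fluorescence ratio in a 140 s read after ATP addition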
CHO parental Ca – ATP-evoked calcium signal inhibitors, parental CHO, primary screen, counter-screen for OX1R antagonist project, cell-based, fluorescence, Fluo-8 calcium dye; parental CHO-K1, ATP-induced calcium, Fluo-8 fluorescence; inhibition, % at 5.6 µM; actives 0.63% (n = 330,000);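 active = inhibition above that plate's mean sample inhibition plus 3 SD, cut at about 26% in these data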;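 note: 0% = ATP-challenged DMSO wells and 100% = DMSO wells without ATP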
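Material: Parental CHO cells | Reagent: ATP | Compound dosing: Single nominal dose of 5.6 µM per compound | Detection: Intracellular calcium via Fluo-8 no-wash fluorescent dye | Read-out: % inhibition of ATP-induced calcium mobilization | Benchmarks: Low control ATP plus DMSO, high control DMSO only | Replicates: Singlicate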
CHO-K1 Ca ag – counter-screen for M1 agonists: effect in parental CHO-K1 cells; Fluo-8 calcium fluorescence; scaled to maximal ATP response, vehicle zero; activation, % at 3 µM; actives 0.48% (n = 360,000); in the data active = activation above about 15%;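 note: untransfected CHO-K1 host cells lacking M1 receptor as counterscreen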
CHO-K1 Ca antag – M1 antagonist counterscreen hit in parental CHO-K1 cells | AID 602250 | inhibition, % at 3 µM | ATP-induced calcium, Fluo-8 fluorescence | actives 0.6% (n = 360,000);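 active = inhibition above a per-plate cutoff, the plate's mean sample inhibition plus 3 SD, cut at about 24% in these data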;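 note: 0% = DMSO plus EC80 ATP and 100% = DMSO alone without ATP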
OX1R antag-2 – antagonists of human orexin 1 receptor (OX1R) | Orexin/Hypocretin receptor type 1 (Homo sapiens), O43613 | OX1R-expressing cells, FRET antagonist read-out | inhibition, % at 6.6 µM | actives 1.8% (n = 330,000); in the data active = inhibition mostly above about 38%, no sharp cut-off; inactive = mostly below about 40%;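 note: 0% = agonist challenge alone and 100% = reference antagonist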
OX1R HTRF conf – OX1R (HCRTR1) antagonists, confirmation, cell-based, HTRF. shares compounds with OX1R antag-2. OX1R-expressing cells, HTRF antagonist assay. inhibition, % at 6.6 µM. actives 49% (n = 1,800); in the data active = inhibition above about 55%;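 note: CHO cells expressing OX1R stimulated with orexin A at about EC80; 0% = agonist challenge alone and 100% = reference antagonist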
CHO-K1 HTRF cnt – signal inhibition in parental CHO-K1 cells, counter-screen for OX1R antagonist project, cell-based, HTRF. shares compounds with OX1R antag-2. HTRF counterscreen. inhibition, % at 6.6 µM. actives 48% (n = 1,800). AID 493232, 2011; in the data active = inhibition above about 17%;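 note: 0% = agonist challenge with vehicle and 100% = vehicle alone without agonist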
Numbers without * were called inactive; / = not tested or not shown. Rows were chosen to be rich in hits. Some 2.9% of all compounds tested hit in one or more screens of this group.

SMILES	OX1R antag-1	M1 PAM parental	CHO parental Ca	CHO-K1 Ca ag	CHO-K1 Ca antag	OX1R antag-2	OX1R HTRF conf	CHO-K1 HTRF cnt
CCOC(=O)c1ccc(Nc2cc(C)nc(-c3ccccc3)n2)cc1	26.2	13.3	8.2	2.5	11.1	82.9*	29.3	15.5
COc1ccc(C(=O)Oc2cc(N)n(S(=O)(=O)c3ccc(C)cc3)n2)cc1	-17.5	15.5	-19.7	0.8	-10.4	28.4	/	/
COC(=O)C1CN(C(=O)COc2ccc(Cl)cc2C)c2ccccc2O1 (stereo not drawn)	-21.7	2.0	-16.5	4.6	-10.9	7.7	/	/
Cc1ccc(S(=O)(=O)CC(=O)Nc2ncc([N+](=O)[O-])s2)cc1	-3.5	-2.8	-3.6	0.6	-4.1	56.5	/	/
CNc1ccc(C(=O)c2ccccc2C(=O)O)cc1[N+](=O)[O-]	-21.0	-7.0	0.9	-0.1	-5.9	79.6*	24.7	35.7*
O=C(c1ccc(Cl)cc1[N+](=O)[O-])N1CCOCC1	-14.4	-9.6	-2.9	-0.1	16.8	24.4	/	/
CC(C)OC(=O)Nc1ccc(-c2ccc(NC(=O)OC(C)C)cc2Cl)c(Cl)c1	-26.9	0.9	-3.6	0.2	-8.9	8.1	/	/
Cc1nc(NC(=O)COC(=O)CNC(=O)c2ccco2)c(Cl)cc1Cl	-8.7	-3.4	-10.3	-0.1	-6.0	0.3	/	/
CC(C)c1cc[n+](-c2nc([O-])sc2C=O)cc1	-0.1	-3.4	6.9	-0.2	6.2	98.2*	43.1	63.7*
CCn1c2ccccc2c2cc(NC(=O)COc3ccccc3OC)ccc21	27.0	14.8	-16.4	1.2	-1.9	101.3*	78.7*	21.5*
CCc1cc[n+](-c2nc([O-])sc2C=O)cc1	-9.6	7.4	-10.4	0.0	-1.5	149.1*	46.8	62.2*
O=C(O)c1cc([N+](=O)[O-])ccc1NCCO	-8.4	9.3	-3.6	0.6	9.3	32.9	/	/
O=C(NCc1ccco1)Nc1ccc2nsnc2c1	-14.8	-2.7	-3.5	0.4	-0.6	96.4*	25.3	0.7
Cc1ncoc1C(=O)Nc1ncc([N+](=O)[O-])s1	-3.8	-10.3	-3.8	0.6	-3.4	23.3	/	/
O=Nc1c(-c2ccccc2)cc2ccccn12	-4.1	17.1	-8.2	0.8	-19.9	152.5*	63.9*	86.4*
CCOc1ccc(CC(=O)Nc2sc(Cc3ccccc3)cc2C(N)=O)cc1OCC	14.2	9.6	-17.3	-0.1	-15.2	78.8*	87.6*	1.9
CCOC(=O)c1ccc(-c2c(C(=O)OCC)oc3cc(O)c(CC)cc3c2=O)o1	11.0	3.2	-8.5	6.5	9.7	82.5*	27.1	8.8
C=CCN(CC=C)S(=O)(=O)c1ccc(NC(=S)NC(=O)/C=C/c2cccc3ccccc23)cc1	-16.9	16.9	-16.7	0.5	-0.2	8.4	/	/
O=C1c2ccccc2C(c2nnnn2-c2ccc3c(c2)OCCO3)N1CCc1c[nH]c2ccccc12 (stereo not drawn)	/	9.0	/	3.7	-6.4	/	/	/
CC(N)c1csc(NC(=O)Nc2cccc(C(F)(F)F)c2)n1 (stereo not drawn)	/	-0.1	/	0.4	3.1	/	/	/
CCOC(=O)C(C)/C(C)=N\Nc1ccc([N+](=O)[O-])cc1[N+](=O)[O-] (stereo not drawn)	16.4	-2.4	16.7	12.5	12.8	85.4*	43.6	19.2*
NS(=O)(=O)c1ccc(NN=C2CCN(Cc3ccccc3)CC2)c([N+](=O)[O-])c1	8.0	-3.6	-2.7	0.1	4.9	82.7*	19.0	7.3
O=C(CCNC(=O)c1ccc([N+](=O)[O-])cc1)N/N=C/c1ccc(F)cc1	-26.9	4.5	6.8	-0.3	-8.3	77.6*	23.9	26.8*

Compound activity: PubChem BioAssay, The Scripps Research Institute Molecular Screening Center
